Measurements published in ChEMBL document CHEMBL1138555, “N-acylated and N,N'-diacylated imidazolidine-2-thione derivatives and N,N'-diacylated tetrahydropyrimidine-2(1H)-thione analogues: synthesis and antiproliferative activity” (Eur J Med Chem, 2009).

Legend:
MT4 = assay: Antiproliferative activity against human MT4 cells assessed as reduction of growth by MTT assay; type: functional, cell-based
How it was run: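 MT-4 lymphoblastoid T cells (ATCC) in RPMI 1640 with 10% FCS, penicillin/streptomycin, checked for mycoplasma. 1 × 10⁴ mock-infected cells per well with serial dilutions from a 100 mM DMSO stock. Incubated 4 days at 37 °C, viable cells counted by MTT. IC50 versus untreated controls by linear regression. Mean of three separate experiments.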

CCRF-CEM = assay: Growth inhibition of human CCRF-CEM cells after 48 hrs by sulforhodamine B assay; type: functional
How it was run: (§1)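 NCI screen panel. Five 10-fold concentrations from 10^-4 to 10^-8 M. Exposure for the last 48 h of a 72 h incubation. Growth estimated by sulforhodamine B protein assay. GI50 is the concentration giving 50% growth inhibition. Where that level was not reached or was exceeded, the value is given as above or below the highest or lowest concentration tested.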

HL-60(TB) = assay: Growth inhibition of human HL-60(TB) cells after 48 hrs by sulforhodamine B assay; type: functional; conditions: HL-60, 48 h
How it was run: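 NCI 60-cell-line screen protocol: cells exposed to compound at five 10-fold dilutions from 10^-4 to 10^-8 M for the last 48 h of a 72 h incubation. Sulforhodamine B protein assay estimated viability/growth. GI50 (50% growth inhibition) derived; where not reached or exceeded, reported as greater or less than the highest or lowest concentration tested.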

K562 = assay: Growth inhibition of human K562 cells after 48 hrs by sulforhodamine B assay; type: functional; conditions: K562, 48 h; how it was run: as §1
MOLT-4 = assay: Growth inhibition of human MOLT4 cells after 48 hrs by sulforhodamine B assay; type: functional; conditions: MOLT-4, 48 h; how it was run: as §1
[1] = Growth inhibition of human […] cells after 48 hrs by sulforhodamine B assay; type: functional; how it was run: as §1
SR = assay: Growth inhibition of human SR cells after 48 hrs by sulforhodamine B assay; type: functional
How it was run: (§2)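 NCI in vitro panel screen. Compounds tested at five 10-fold dilutions, 10^-4 to 10^-8 M. Cells in 96-well plates were exposed for the last 48 h of a 72 h incubation. Viability/growth was read by sulforhodamine B protein assay. GI50 is the concentration giving 50% growth inhibition. Values beyond the tested range are reported as greater or less than the maximum or minimum concentration.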

A549 = assay: Growth inhibition of human A549 cells after 48 hrs by sulforhodamine B assay; type: functional; conditions: A549, 48 h; how it was run: as §1
EKVX = assay: Growth inhibition of human EKVX cells after 48 hrs by sulforhodamine B assay; type: functional; how it was run: as §1
HOP-62 = assay: Growth inhibition of human HOP62 cells after 48 hrs by sulforhodamine B assay; type: functional; conditions: HOP-62, 48 h; how it was run: as §1
HOP-92 = assay: Growth inhibition of human HOP92 cells after 48 hrs by sulforhodamine B assay; type: functional; conditions: HOP-92, 48 h; how it was run: as §1
NCI-H23 = assay: Growth inhibition of human NCI-H23 cells after 48 hrs by sulforhodamine B assay; type: functional; conditions: NCI-H23, 48 h; how it was run: as §1
NCI-H322M = assay: Growth inhibition of human NCI-H322M cells after 48 hrs by sulforhodamine B assay; type: functional; how it was run: as §1
NCI-H460 = assay: Growth inhibition of human NCI-H460 cells after 48 hrs by sulforhodamine B assay; type: functional; conditions: NCI-H460, 48 h; how it was run: as §1
NCI-H522 = assay: Growth inhibition of human NCI-H522 cells after 48 hrs by sulforhodamine B assay; type: functional; conditions: NCI-H522, 48 h; how it was run: as §1
COLO 205 = assay: Growth inhibition of human COLO205 cells after 48 hrs by sulforhodamine B assay; type: functional; conditions: COLO 205, 48 h; how it was run: as §1
HCT-116 = assay: Growth inhibition of human HCT116 cells after 48 hrs by sulforhodamine B assay; type: functional; conditions: HCT-116, 48 h; how it was run: as §1
HCT-15 = assay: Growth inhibition of human HCT15 cells after 48 hrs by sulforhodamine B assay; type: functional; conditions: HCT-15, 48 h; how it was run: as §1
HT-29 = assay: Growth inhibition of human HT-29 cells after 48 hrs by sulforhodamine B assay; type: functional; conditions: HT-29, 48 h; how it was run: as §1
KM12 = assay: Growth inhibition of human KM12 cells after 48 hrs by sulforhodamine B assay; type: functional; conditions: KM12, 48 h; how it was run: as §1
SW-620 = assay: Growth inhibition of human SW620 cells after 48 hrs by sulforhodamine B assay; type: functional; conditions: SW-620, 48 h; how it was run: as §2
SF-268 = assay: Growth inhibition of human SF268 cells after 48 hrs by sulforhodamine B assay; type: functional; conditions: SF-268, 48 h; how it was run: as §1
SF-295 = assay: Growth inhibition of human SF295 cells after 48 hrs by sulforhodamine B assay; type: functional; conditions: SF-295, 48 h; how it was run: as §1
SNB-19 = assay: Growth inhibition of human SNB19 cells after 48 hrs by sulforhodamine B assay; type: functional; conditions: SNB-19, 48 h; how it was run: as §2
U-251 = assay: Growth inhibition of human U251 cells after 48 hrs by sulforhodamine B assay; type: functional; conditions: U-251, 48 h; how it was run: as §2
LOX IMVI = assay: Growth inhibition of human LOXIMVI cells after 48 hrs by sulforhodamine B assay; type: functional; how it was run: as §1

Compound: N#C/C(=C\N1CCN(C(=O)c2ccco2)C1=S)C(=O)Nc1ccc(Cl)cc1
- IC50 (MT4): 6.5 µM
- GI50 (CCRF-CEM): 22.5 µM
- GI50 (HL-60(TB)): 10.5 µM
- GI50 (K562): 16.1 µM
- GI50 (MOLT-4): 17.7 µM
- GI50 [1]: 10.5 µM
- GI50 (SR): 1.6 µM
- GI50 (A549): 25.8 µM
- GI50 (EKVX): 0.01 µM
- GI50 (HOP-62): 25.7 µM
- GI50 (HOP-92): 21.5 µM
- GI50 (NCI-H23): 12.3 µM
- GI50 (NCI-H322M): 28.6 µM
- GI50 (NCI-H460): 19.9 µM
- GI50 (NCI-H522): 16.7 µM
- GI50 (COLO 205): 25.6 µM
- GI50 (HCT-116): 15.2 µM
- GI50 (HCT-15): 21.3 µM
- GI50 (HT-29): 21.4 µM
- GI50 (KM12): 16.3 µM
- GI50 (SW-620): 17.3 µM
- GI50 (SF-268): 17.8 µM
- GI50 (SF-295): 20.2 µM
- GI50 (SNB-19): 27.6 µM
- GI50 (U-251): 17.3 µM
- GI50 (LOX IMVI): 16.7 µM
